This is an account of results in ChEMBL document CHEMBL4673227, “Development of Gleevec Analogues for Reducing Production of β-Amyloid Peptides through Shifting β-Cleavage of Amyloid Precursor Proteins” (J Med Chem, 2019).

Data set [1] in a line: Inhibition of beta secretase in mouse N2a695 cells assessed as reduction in A-beta 42 levels incubated for 5 hrs by ELISA. The data set is classed as cell-based. Conditions: N2a695, 5 h. The procedure, abridged:
(§1)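 Mouse N2a695 cells (N2a overexpressing human APP695), grown in Opti-MEM/DMEM with 5% FBS and geneticin at 37 °C, 5% CO₂. Cells seeded overnight in 6-well plates, >95% confluent, then given fresh medium with compounds (2.5–10 μM, diluted from DMSO stocks) for 5 h. Secreted Aβ40/Aβ42 measured by ELISA or MSD ELISA against DMSO control; 2–3 experiments averaged.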

A short description of data set [2]: Drug level in C57BL/6J mouse plasma at 50 mg/kg, ip measured after 4 hrs by LC-MS/MS analysis. The data set is classed as ADME, organism-based. The procedure, abridged:
(§2)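 Mesylate salts in water ([…], 125 μL) given i.p. at 50 or 150 mg/kg to 8-week-old male C57BL/6J mice. Brain and plasma harvested 4 h post-dose and snap-frozen. Brain homogenized and extracted twice with ethanol, plasma extracted with acetonitrile, both with internal standard. Drug quantified by LC-MS/MS; n = 3 or 4.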

Data set [3] in a line: Inhibition of beta secretase in mouse N2a695 cells assessed as reduction in A-beta 40 levels incubated for 5 hrs by ELISA. The data set is classed as cell-based. The conditions noted are these: N2a695, 5 h. The procedure, abridged: as §1
In general terms: ELISA stands for enzyme-linked immunosorbent assay.

Data set [4] deals with N2a695. As to the kind of experiment: Inhibition of beta secretase in mouse N2a695 cells assessed as reduction in A-beta 40 levels at 5 to 10 uM incubated for 5 hrs by ELISA. In kind it is cell-based. The conditions noted are these: dose 5-10 µM. The procedure, abridged: as §1
Data set [5] can be described thus: Drug level in C57BL/6J mouse brain at 50 mg/kg, ip measured after 4 hrs by LC-MS/MS analysis. The data set is classed as ADME, organism-based. Conditions: read-out: Drug uptake. An outline of the steps:
as §2

Data set [6] is described as follows: Toxicity in mouse N2a695 cells assessed as reduction in cell viability at 5 to 10 uM incubated for 5 hrs. Conditions: n2a695, 5 h, dose 5-10 µM. The data set is classed as cell-based. The procedure, abridged: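 N2a cells exposed to compounds at 10 μM for 5 h alongside the Aβ assay. Cell viability/density compared with DMSO control.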
Data set [7] has as its system N2a695. The experiment in a line: Inhibition of beta secretase in mouse N2a695 cells assessed as reduction in A-beta 42 levels at 5 to 10 uM incubated for 5 hrs by ELISA. The data set is classed as cell-based. Conditions: dose 5-10 µM. An outline of the steps: as §1
Data set [8] has as its system N2a695. As to the kind of experiment: Inhibition of beta secretase in mouse N2a695 cells assessed as reduction in A-beta 42 levels at 10 uM incubated for 5 hrs by ELISA. In kind it is cell-based. An outline of the steps:
as §1

The nature of data set [9]: Stability in mouse liver microsomes assessed as parent compound remaining level at 1 uM after 0.5 hrs by HPLC-MS/MS analysis. The conditions noted are these: read-out: Stabilty. In kind it is ADME, Microsome. (Liver microsomes are a subcellular fraction often used to study metabolism.)
Data set [10] in a line: Stability in human liver microsomes assessed as parent compound remaining level at 1 uM after 0.5 hrs by HPLC-MS/MS analysis. Conditions: read-out: Stabilty. The data set is classed as ADME, Microsome.
Data set [11] is described as follows: Stability in mouse liver microsomes assessed as parent compound remaining level at 1 uM after 1 hrs by HPLC-MS/MS analysis. The data set is classed as ADME, Microsome. The conditions noted are these: read-out: Stabilty.
Data set [12] in a line: Toxicity in mouse up to 150 mg/kg, po QD for 5 days. The data set is classed as organism-based. The conditions noted are these: in vivo, 120 h, time 5 day. The procedure, abridged: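 Wild-type mice given the compound by oral gavage, increasing amounts up to 150 mg/kg once daily for 5 days. Animals observed for signs of toxicity.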
A short description of data set [13]: Stability in mouse liver microsomes assessed as parent compound remaining level at 10 uM after 1 hrs by HPLC-MS/MS analysis. The data set is classed as ADME, Microsome. The conditions noted are these: read-out: Stabilty.
The nature of data set [14]: Stability in human liver microsomes assessed as parent compound remaining level at 1 uM after 1 hrs by HPLC-MS/MS analysis. The conditions noted are these: read-out: Stabilty. The data set is classed as ADME, Microsome.
Data set [15] is described as follows: Stability in human liver microsomes assessed as parent compound remaining level at 10 uM after 0.5 hrs by HPLC-MS/MS analysis. The data set is classed as ADME, Microsome. Conditions: read-out: Stabilty.
Data set [16] can be described thus: Stability in mouse liver microsomes assessed as parent compound remaining level at 10 uM after 0.5 hrs by HPLC-MS/MS analysis. The conditions noted are these: read-out: Stabilty. The data set is classed as ADME, Microsome.
Data set [17] is described as follows: Stability in human liver microsomes assessed as parent compound remaining level at 10 uM after 1 hrs by HPLC-MS/MS analysis. Conditions: read-out: Stabilty. In kind it is ADME, Microsome.
The nature of data set [18]: Drug level in plasma of wild-type mouse at 50 mg/kg, po after 12 hrs by LC-MS/MS analysis. Conditions: in vivo.
A short description of data set [19]: Drug level in brain of wild-type mouse at 50 mg/kg, po after 12 hrs by LC-MS/MS analysis. Conditions: in vivo.
Data set [20] is described as follows: Drug level in brain of wild-type mouse at 50 mg/kg, po after 6 hrs by LC-MS/MS analysis. The conditions noted are these: in vivo.
A short description of data set [21]: Drug level in plasma of wild-type mouse at 50 mg/kg, po after 24 hrs by LC-MS/MS analysis. The conditions noted are these: in vivo.
Data set [22] in a line: Drug level in C57BL/6J mouse brain at 150 mg/kg, ip measured after 4 hrs by LC-MS/MS analysis. In kind it is ADME, organism-based. Conditions: read-out: Drug uptake. An outline of the steps: as §2
Data set [23] has as its system N2a. The experiment in a line: Inhibition of gamma secretase in mouse N2a cells expressing APP-C99 assessed as reduction of A-beta42 levels at 10 uM incubated for 5 hrs by MSD-ELISA relative to control. The data set is classed as cell-based. An outline of the steps:
(§3)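 N2a cells transfected with plasmids for full-length APP695 or APP-C99. After 48 h, fresh medium with compounds (10 μM) added for 5 h. Supernatant Aβ40, Aβ42, sAPPα and sAPPβ measured by MSD ELISA against DMSO; BACE IV (2 μM) and DAPT (1 μM) run alongside.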

Data set [24] concerns N2a. The experiment in a line: Inhibition of gamma secretase in mouse N2a cells expressing APP-C99 assessed as reduction of A-beta40 levels at 10 uM incubated for 5 hrs by MSD-ELISA relative to control. In kind it is cell-based. An outline of the steps: as §3
A short description of data set [25]: Drug level in C57BL/6J mouse plasma at 150 mg/kg, ip measured after 4 hrs by LC-MS/MS analysis. The data set is classed as ADME, organism-based. An outline of the steps: as §2
Data set [26] relates to Mus musculus. As to the kind of experiment: Inhibition of FA-soluble A-beta-40 levels in 2xTg AD mouse model at 100 mg/kg, po BID for 4 days and once daily on day 5 by ELISA. The data set is classed as functional, organism-based. The conditions noted are these: time 5.0 day. The procedure, abridged:
(§4)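 2xTg AD females (APP Swedish/PS1ΔE9), 5 months old, n = 7 per group. 2a-mesylate 20 mg/mL in water with 0.1% methylcellulose, 100 mg/kg by gavage, or vehicle, twice daily 8 h apart for 4 days, then once on day 5. Euthanized 4 h after last dose. Left hemisphere homogenized in 1% Triton X-100 TBS (pH 7.4), then insoluble Aβ extracted with 70% formic acid and measured by ELISA.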

Data set [27] has as its system N2a695. The experiment in a line: Inhibition of beta secretase in mouse N2a695 cells assessed as reduction in A-beta 40 levels at 5 uM treated 1 hr after BACE IV treatment and further incubated for 5 hrs by ELISA. In kind it is cell-based. The procedure, abridged:
(§5)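 N2a695 cells pretreated with BACE IV for 1 h, then treated with compound plus BACE IV for 5 h. Secreted Aβ40 and Aβ42 measured by ELISA.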

Data set [28] concerns N2a695. The experiment in a line: Inhibition of beta secretase in mouse N2a695 cells assessed as reduction in A-beta 42 levels at 5 uM treated 1 hr after BACE IV treatment and further incubated for 5 hrs by ELISA. In kind it is cell-based. An outline of the steps: as §5
The test system of data set [29] is Mus musculus. The experiment in a line: Inhibition of FA-soluble A-beta-42 levels in 2xTg AD mouse model at 100 mg/kg, po BID for 4 days and once daily on day 5 by ELISA. In kind it is functional, organism-based. An outline of the steps: as §4
The test system of data set [30] is N2a. As to the kind of experiment: Inhibition of gamma secretase in mouse N2a cells expressing FL APP695 assessed as reduction of A-beta levels at 1 uM incubated for 5 hrs by MSD-ELISA. The data set is classed as cell-based.
Data set [31] deals with N2a. The experiment in a line: Inhibition of beta secretase in mouse N2a cells expressing FL APP695 assessed as reduction of A-beta levels at 2 uM incubated for 5 hrs by MSD-ELISA.

Molecules are shown by their SMILES. Calls of active or inactive are those of the source. The rule behind the calls is not given here.

In the case of `Cc1ccc(NC(=O)c2ccc(N3CCN(C)CC3)cc2)cc1Nc1nccc(-c2cccnc2)n1`, the IC50 in [1] and in data set [3] was above 5 µM in each case. Further, the results for the concentration at 4 h in [2] and in data set [5] were 1000 nM and 21 ng/g, respectively. Moreover, the inhibition result in [4] and in data set [7] was “Active” in each case. Also, the Activity entry in data set [6] is given as “Non-Toxic”.

As to `CNCCc1ccc(C(=O)Nc2ccc(C)c(Nc3nccc(-c4cccnc4)n3)c2)cc1`, the inhibition (commonly the share of the control response that was lost under treatment) in [8] is “Active”.

For `Cc1ccc(NC(=O)c2ccc(CCN(C)C)cc2)cc1Nc1nccc(-c2cccnc2)n1` [listing 1 of 2 here], the figures for the remaining at 0.5 h, 1 µM in [9] and in [10] were 7.9% and 61.9%, respectively. In addition, the results for the remaining at 1 h, 1 µM in data set [11] and in data set [14] were 1.3% and 29.2%, respectively. The IC50 in [1] and in [3] was above 5 µM throughout. Further, the Activity result in [12] and in [6] was “Non-Toxic” each time. Besides, the concentration at 4 h in data set [2] amounted to 2500 nM; in data set [5], 27 ng/g. For the same molecule, the values for the remaining at 1 h, 10 µM in data set [13] and in data set [17] were 2.3% and 56.5%, respectively. In addition, the remaining at 0.5 h, 10 µM in data set [15] amounted to 77.1%; in data set [16], 15.1%.

As to `CS(=O)(=O)O.Cc1ccc(NC(=O)c2ccc(CN3CCN(C)CC3)cc2)cc1Nc1nccc(-c2cccnc2)n1` [IMATINIB MESYLATE], the remaining at 0.5 h, 1 µM came to 7.3% in data set [9] and 40.4% in [10]. Moreover, the remaining at 1 h, 1 µM in data set [11] is 1.7%; in data set [14], 15.9%. Besides, the concentration at 4 h in data set [2] was 100 nM; in data set [5], below 1 ng/g. Further, the remaining at 1 h, 10 µM in data set [13] worked out at 5.1%; in data set [17], 66.4%. In addition, the remaining at 0.5 h, 10 µM in data set [15] was 95.4%; in data set [16], 22.5%.

Take `CS(=O)(=O)O.Cc1ccc(NC(=O)c2ccc(CCN(C)C)cc2)cc1Nc1nccc(-c2cccnc2)n1`: the Drug uptake result in [18] is on record as “Active”; in data set [19], “Not Active”; in data set [20], “Active”; in data set [21], “Not Active”.

In the case of `Cc1ccc(NC(=O)c2ccc(C3CCCN(C)C3)cc2)cc1Nc1nccc(-c2cccnc2)n1` (configuration not stated), the IC50 in data set [1] and in data set [3] was above 5 µM each time. Moreover, the concentration at 4 h was 2300 nM in data set [2] and 39 ng/g in [5]. Further, the inhibition result in data set [4] and in data set [7] was “Active” throughout. For the same molecule, the Activity result in data set [6] is reported as “Non-Toxic”.

Take `Cc1ccc(NC(=O)c2ccc(CCN(C)C)cc2C(F)(F)F)cc1Nc1nccc(-c2cccnc2)n1`: the figures for the concentration at 4 h in [22] and in data set [25] were 60 ng/g and 11600 nM, respectively. The inhibition in [23] and in data set [24] was 25% each time. The IC50 in data set [1] and in data set [3] was above 5 µM each time. Further, the inhibition entry in data set [4] and in data set [7] was “Active” each time. For the same molecule, the Activity entry in [6] is listed as “Non-Toxic”.

With `Cc1ccc(NC(=O)c2ccc(CCN(C)C)cc2)cc1Nc1nccc(-c2cccnc2)n1` [listing 2 of 2 here], the inhibition result in data set [26], in [27], in data set [28], in data set [4], in [29] and in data set [7] was “Active” throughout.

For `Cc1ccc(NC(=O)c2ccc(CCN)cc2)cc1Nc1nccc(-c2cccnc2)n1`, the inhibition entry in data set [8] is “Active”.

Regarding `C[C@H](NC(=O)Cc1cc(F)cc(F)c1)C(=O)N[C@H](C(=O)OC(C)(C)C)c1ccccc1`, the inhibition entry in [30] and in [31] was “Active” throughout.

Turning to `Cc1ccc(NC(=O)c2ccc(C3CCN(C)CC3)cc2)cc1Nc1nccc(-c2cccnc2)n1`, the half-inhibitory concentration (IC50) in [1] and in [3] was above 5 µM each time. Moreover, the inhibition entry in data set [4] and in [7] was “Active” throughout. For the same molecule, the concentration at 4 h in data set [5] was 127 ng/g. For the same molecule, the Activity entry in data set [6] was “Non-Toxic”.
